The values below come from BindingDB's records for doi:10.1021/acs.jmedchem.8b01912 (Monash University, 2019).

In the assay the target is T1, fMet-Leu-Phe receptor (Homo sapiens, UniProt P21462).
T1 sequence (P21462 whole entry): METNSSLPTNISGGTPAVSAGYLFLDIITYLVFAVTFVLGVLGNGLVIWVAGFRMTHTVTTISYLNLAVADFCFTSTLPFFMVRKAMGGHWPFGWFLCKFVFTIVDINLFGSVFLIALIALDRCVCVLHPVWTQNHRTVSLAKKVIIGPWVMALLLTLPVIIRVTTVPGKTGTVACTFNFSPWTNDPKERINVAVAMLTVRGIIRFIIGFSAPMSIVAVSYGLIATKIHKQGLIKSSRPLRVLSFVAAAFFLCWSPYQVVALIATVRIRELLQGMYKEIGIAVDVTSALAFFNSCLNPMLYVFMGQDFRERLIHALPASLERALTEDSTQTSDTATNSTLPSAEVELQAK
The assay can be described thus: Biased agonist activity at human FPR1 expressed in FlpIn-CHO cells assessed as intracellular calcium mobilization by Fluo-4-AM dye based fluorescence assay. In a few lines:
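Agonist transduction coefficients (Log(τ/KA)) for each signaling output estimated with an extension of the Black-Leff operational model. Values normalized to a reference ligand and to Ca2+ mobilization as reference pathway, giving ΔLog(τ/KA) and Log(bias factors). Data are mean ± SEM of 4 independent experiments, each performed in duplicate.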
On the technique in general: Calcium flux is commonly read through the fluorescence of an indicator in the cells.

What is called EC50 is the concentration giving half of the maximal effect.

Structures are written as SMILES.

On to `CCCCC(C(=O)Nc1ccc(Cl)cc1)n1nc(C)cc(Cc2ccccc2OC)c1=O` (stereo unspecified), for which the EC50 is 0.891 µM.
